From ChEMBL document CHEMBL4368899, “Novel carbohydrate modified berberine derivatives: synthesis and in vitro anti-diabetic investigation” (Medchemcomm, 2019)

Experiments:
HepG2 [1] = assay: Cytotoxicity against human HepG2 cells after 12 hrs by CCK-8 assay; format: cell-based; settings: for IC50: Homo sapiens, HepG2, 12 h; for Activity: human, hepg2, 12 h
Method in brief: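 Cells were cultured in DMEM/10% heat-inactivated FBS with penicillin/streptomycin at 37 °C, 5% CO2, and harvested with trypsin at 80–90% confluence. They were plated at 1×10^5 cells per mL, and medium was refreshed after 12 h. Cells were treated 12 h with 0.2–625 µg mL⁻¹ compound dissolved in 0.5% DMSO–water. CCK-8 was added for 4 h, then A570 read, correcting for compound colour. IC50 is relative to untreated cells as 100%. n = 3.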

HepG2 [2] = assay: Antidiabetic activity in human HepG2 cells assessed as increase in glucose consumption at 5 ug/mL after 48 hrs by glucose oxidase method relative to berberine; format: functional
Method in brief: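 HepG2 cells were grown in DMEM with 10% heat-inactivated FBS and penicillin/streptomycin. They were seeded at 2×10^5 cells per well and cultured 12 h at 37 °C in 5% CO2. Cells were then exposed to 5.0 µg mL⁻¹ compound for two days. A DMSO solvent control and a blank were run. Glucose was measured by glucose oxidase. Consumption = blank-well glucose minus glucose remaining in treated wells. Means ± SD, n = 8, expressed as % increase over berberine.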

[3] = Aqueous solubility of compound; format: physicochemical; settings: water
[4] = Stability of compound in acetonitrile/water at 1:1 ratio at pH 1.5 assessed as compound degradation after 5 hrs by HPLC analysis; format: physicochemical; settings: acetonitrile/water 1:1, pH 1.5; read-out: Drug degradation
Method in brief: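 Remaining compound after 5 h was quantified by HPLC on a C8 column (250 × 4.6 mm, 5 µm). Elution used 50% acetonitrile in 0.05 mol L⁻¹ aqueous KH2PO4 at 1 mL min⁻¹, with detection at 320 nm.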

| SMILES | IC50 (HepG2 [1]) [µg/mL] | Activity (HepG2 [1]) | Activity (HepG2 [2]) [%] | solubility [3] [µg/mL] | degraded at 5 h [4] [%] |
| --- | --- | --- | --- | --- | --- |
| COc1ccc2cc3[n+](cc2c1OCc1cn([C@H]2O[C@H](CO)[C@@H](O)[C@H](O)[C@@H]2O)nn1)CCc1cc2c(cc1-3)OCO2.[Cl-] | 72.2 | Dose-dependent effect | 10.81 | 9000 | 0.3 |
| COc1ccc2cc3[n+](cc2c1OCc1cn([C@@H]2O[C@H](CO)[C@@H](O)[C@H]2O)nn1)CCc1cc2c(cc1-3)OCO2.[Cl-] | 44 | Dose-dependent effect | 14.83 |  |  |
| COc1ccc2cc3[n+](cc2c1OCc1cn([C@@H]2O[C@H](CO)[C@@H](O)[C@H](O)[C@H]2O)nn1)CCc1cc2c(cc1-3)OCO2.[Cl-] | 62.9 | Dose-dependent effect | 2.23 |  |  |
| COc1ccc2cc3[n+](cc2c1OCc1cn([C@@H]2O[C@@H](C)[C@H](O)[C@@H](O)[C@H]2O)nn1)CCc1cc2c(cc1-3)OCO2.[Cl-] | 49.3 | Dose-dependent effect | -3.6 |  |  |
| COc1ccc2cc3[n+](cc2c1OCc1cn([C@@H]2O[C@H](CO)[C@H](O)[C@H](O)[C@H]2O)nn1)CCc1cc2c(cc1-3)OCO2.[Cl-] | 59.3 | Dose-dependent effect | 0.21 |  |  |
| COc1ccc2cc3[n+](cc2c1OC)CCc1cc2c(cc1-3)OCO2.[Cl-] [BERBERINE CHLORIDE] | 53.9 |  |  | 1750 | 1.8 |
